Results filed as inconclusive are left out. The source made the active and inactive calls. The rule behind the calls is not given here.
What follows are molecules tested on ldlA CHO mSR-BI C384S, [3H]cholesterol efflux to HDL (assay: HDL-directed free cholesterol efflux, C384S receptor cells – cell-based, ldlA CHO, [3H]cholesterol, single point, dry powder, mechanism study for SR-BI HDL uptake inhibitor project (AID 588843)). Settings: not given.
Outline: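 Material – ldlA CHO cells expressing Cys384S-mutant SR-BI, [3H]cholesterol-labelled · Medium – HEPES-buffered medium with 0.5% FAF-BSA · Probe or stimulus – unlabelled HDL as cholesterol acceptor, 100 µg/mL final · Times – 2-day [3H]cholesterol labelling, 1% FAF-BSA equilibration, 1-h pre-exposure, 2-h efflux · Detection – liquid scintillation counting of [3H]cholesterol in medium and cells · Read-out basis – medium [3H]cholesterol as % of cell-plus-medium total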
With `O=C(Nc1ccc(-c2nc3cc(NC(=O)c4ccc(NC(=O)c5cccc6ccccc56)cc4)ccc3[nH]2)cc1)c1ccc(NC(=O)c2cccc3ccccc23)cc1` the outcome was “active”.
For `CCOC(=O)N1CCC(NC(=O)c2ccc3c(c2)N(Cc2ccc(F)cc2)CCS3)CC1`, the outcome was “active”.

Same assay, conditions: at 1 µM; stronger effect = lower value
`CC(C)OCCCNC(=O)c1ccc(C2SCC(=O)N2Cc2ccco2)cc1` (centres undefined) was tested, and the cholesterol efflux was 18.9% (inactive).
With `COc1cccc(-c2csc(N3CCN(C(=S)Nc4cccc(Cl)c4)CC3)n2)c1` the cholesterol efflux was 16.6% (inactive).
`Cc1ccc2oc(-c3cccc(NC(=O)c4cc(-n5cnnc5)ccc4Cl)c3)nc2c1` was tested, and the cholesterol efflux was 19.7% (inactive).
With `Cc1cc(C(=O)C(C)OC(=O)C2=NNC(=O)CC2)c(C)n1-c1ccc(OC(F)F)cc1` (centres undefined) the cholesterol efflux was 16.5% (inactive).
Molecule `Cc1cc(SC(C)C(=O)Nc2ncc(Cl)cc2Cl)nc2ccccc12` (centres undefined) has a cholesterol efflux of 15.5%.
With `COc1ccc([C@H]2CC(=O)C=C(c3cccc4c3sc3ccccc34)C2)cc1OC` the cholesterol efflux was 18.7% (inactive).
`CCC(=O)N1CCc2cc(-c3csc(NC(=O)c4ccco4)n3)ccc21` was tested, and the cholesterol efflux was 9.04%.
For `O=C(Nc1ccccc1Cl)c1ccccc1NS(=O)(=O)c1ccccc1`, the cholesterol efflux was 21% (inactive).
In the case of `Cc1ccc(-c2nnc(N3CCC(C)CC3)c3ccccc23)cc1C`, the cholesterol efflux is reported as 20.5% (inactive).
`O=C(Nc1cccc(NC(=O)c2cc([N+](=O)[O-])ccc2Cl)n1)c1cc([N+](=O)[O-])ccc1Cl` gave a cholesterol efflux of 14.2%.
With `Cc1cc(C)c2c(c1)NC(c1cc3c(cc1Br)OCO3)C1CC=CC21` (centres undefined) the cholesterol efflux was 19% (inactive).
For `COc1ccc(-c2nnn(CC(=O)N(C3CCCCC3)C(C)C(=O)NC3CCCC3)n2)cc1OC` (centres undefined), the cholesterol efflux was 14.2%.
`O=C(Nc1cc(C(F)(F)F)ccc1Cl)c1ccccc1NS(=O)(=O)c1ccc(Cl)cc1` was tested, and the cholesterol efflux was 21.7% (inactive).
In the case of `Cc1cc(C)n(CC(=O)NC2CCCc3c2cnn3-c2ccc(C)c(C)c2)n1` (centres undefined), the cholesterol efflux is reported as 17.2% (inactive).
`O=C(Nc1ccc(-c2nc3ccc(NC(=O)c4ccccc4)cc3[nH]2)cc1)c1ccccc1` was tested, and the cholesterol efflux was 11.7%.
With `COc1ccc(OC)c(CCNC(=O)c2ccc3c(c2)N(Cc2ccc(F)cc2)CCS3)c1` the cholesterol efflux was 16.9% (inactive).
With `O=C(Nc1ccc(Cl)cc1C(=O)c1ccc(Cl)cc1)c1cc(Br)ccc1NS(=O)(=O)c1ccc(Cl)cc1` the cholesterol efflux was 21.7% (inactive).
`O=C(Nc1cc(Cl)ccc1Cl)c1cc(Br)ccc1NS(=O)(=O)c1ccc(Cl)c([N+](=O)[O-])c1` was tested, and the cholesterol efflux was 20.5% (inactive).
`N#Cc1sc2nc(C3CC3)cc(-c3ccc(Cl)cc3)c2c1N` gave a cholesterol efflux of 14.7%.
For `CCOc1ccc(NC(=O)CN2CCN(CC(=O)Nc3cc(OC)cc(OC)c3)CC2)cc1`, the cholesterol efflux was 17.9% (inactive).
With `CC(OC(=O)c1cccc(NS(C)(=O)=O)c1)C(=O)Nc1ccc(N2CCOCC2)cc1` (centres undefined) the cholesterol efflux was 10.3%.
With `Cc1ccccc1NC(=O)NCC1CCN(c2ccc(S(=O)(=O)N3CCOCC3)cc2)CC1` the cholesterol efflux was 18.4% (inactive).
`O=C(Nc1ccc(-c2nc3cc(NC(=O)c4ccccc4[N+](=O)[O-])ccc3o2)cc1)c1ccccc1[N+](=O)[O-]` was tested, and the cholesterol efflux was 5.43%.
`CCOc1ccccc1/C=C/c1onc(C)c1S(=O)(=O)N1CCC(C(=O)NC(C)(C)C)CC1` gave a cholesterol efflux of 7.29%.
With `COC(=O)c1cn(C(=O)c2cccc3ccccc23)c2ccccc12` the cholesterol efflux was 19.2% (inactive).
For `O=C(Nc1ccc(-c2nc3cc(NC(=O)c4ccccc4Cl)ccc3o2)cc1)c1ccccc1Cl`, the cholesterol efflux was 5.15%.
With `CCn1c(COc2c(C)cccc2C)nnc1SCC(=O)N1CCN(c2ccccc2)CC1` the cholesterol efflux was 17.1% (inactive).

Same assay, conditions: measured here: second test run; at 1 µM; stronger effect = lower value
`O=C(Nc1ccc(-c2nc3cc(NC(=O)c4ccc(NC(=O)c5cccc6ccccc56)cc4)ccc3[nH]2)cc1)c1ccc(NC(=O)c2cccc3ccccc23)cc1` was tested, and the cholesterol efflux was 7.85%.
For `CCC(=O)N1CCc2cc(-c3csc(NC(=O)c4ccco4)n3)ccc21`, the cholesterol efflux was 7.93%.
With `COc1ccc(-c2nnn(CC(=O)N(C3CCCCC3)C(C)C(=O)NC3CCCC3)n2)cc1OC` (centres undefined) the cholesterol efflux was 7.04%.
In the case of `CCOC(=O)N1CCC(NC(=O)c2ccc3c(c2)N(Cc2ccc(F)cc2)CCS3)CC1`, the cholesterol efflux is reported as 7.46%.
`O=C(Nc1ccc(-c2nc3cc(NC(=O)c4ccccc4[N+](=O)[O-])ccc3o2)cc1)c1ccccc1[N+](=O)[O-]` showed a cholesterol efflux of 3.07%.

— PubChem BioAssay AID588843 (Broad Institute, 2011)
